A word on the MIC: it is the lowest concentration that inhibits growth of the organism. A low value points to greater potency.

The values below come from ChEMBL document CHEMBL1671664 (2009).

Values after ≈ are worked out from the molar mass of the structure shown. Active and inactive are the calls of the source. The rule behind the calls is not given here.

The test system of assay [1] is Salmonella typhimurium. The assay can be described thus: Antimicrobial activity against qnrS-positive Salmonella enterica serovar Typhimurium isolate s2705 harboring wild type ParC gene by agar dilution method. The format is functional, Salmonella enterica subsp. enterica serovar Typhimurium.
Assay [2] can be described thus: Antimicrobial activity against Salmonella enterica serovar Mbandaka isolate s2159 harboring ParC QRDR mutant gene by agar dilution method. Format: functional, Salmonella enterica subsp. enterica serovar Mbandaka. For orientation: Agar dilution tests growth on a series of plates holding different concentrations.
Assay [3] is described as follows: Antimicrobial activity against Salmonella enterica serovar Stanley isolate s2043 harboring ParC QRDR mutant gene by agar dilution method. Format: functional, Salmonella enterica subsp. enterica serovar Stanley.
Assay [4] relates to Salmonella typhimurium. Put plainly: Antimicrobial activity against Salmonella enterica serovar Typhimurium isolate s2878 harboring wild type ParC gene by agar dilution method. Format: functional, Salmonella enterica subsp. enterica serovar Typhimurium.
Assay [5] deals with Salmonella typhimurium. The assay can be described thus: Antimicrobial activity against Salmonella enterica serovar Typhimurium isolate SL1344 harboring wild type ParC gene by agar dilution method. The format is functional, Salmonella enterica subsp. enterica serovar Typhimurium.
The nature of assay [6]: Antimicrobial activity against Salmonella enterica serovar Montevideo isolate s2317 harboring ParC QRDR mutant gene by agar dilution method. The format is functional, Salmonella enterica subsp. enterica serovar Montevideo.
Assay [7] is described as follows: Antimicrobial activity against qnrS-positive Salmonella enterica serovar Corvallis isolate s2017 harboring ParC QRDR mutant gene by agar dilution method. The format is functional, Salmonella enterica subsp. enterica serovar Corvallis.
For assay [8], the system named is Salmonella enterica subsp. enterica serovar Montevideo. Put plainly: Drug uptake in qnrS-positive Salmonella enterica serovar Montevideo isolate s2209 harboring ParC QRDR mutant gene in presence of CCCP. Format: functional. In short, it runs like this: (§1)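 Cell suspensions preincubated with 100 μM CCCP before substrate addition. Ciprofloxacin accumulation read by fluorescence (ex 311/em 447 nm), Hoechst 33342 by fluorescence (ex 355/[…]), at 10 min. Expressed relative to S. Typhimurium SL1344. Differences tested by Student t test (P < 0.05).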

Assay [9] relates to Salmonella typhimurium. Put plainly: Antimicrobial activity against qnrS-positive Salmonella enterica serovar Typhimurium isolate s2425 harboring wild type ParC gene by agar dilution method. Format: functional, Salmonella enterica subsp. enterica serovar Typhimurium.
The nature of assay [10]: Antimicrobial activity against qnrS-positive Salmonella enterica serovar Virginia isolate s2219 harboring ParC QRDR mutant gene by agar dilution method. Format: functional, Salmonella enterica subsp. enterica serovar Virginia.
Assay [11] can be described thus: Antimicrobial activity against qnrS-positive Salmonella enterica serovar Montevideo isolate s2944 harboring ParC QRDR mutant gene by agar dilution method. Format: functional, Salmonella enterica subsp. enterica serovar Montevideo.
Assay [12] in a line: Antimicrobial activity against qnrS-positive Salmonella enterica serovar Montevideo isolate s2209 harboring ParC QRDR mutant gene by agar dilution method. The format is functional, Salmonella enterica subsp. enterica serovar Montevideo.
Assay [13] can be described thus: Antimicrobial activity against qnrS-positive Salmonella enterica serovar Corvallis isolate s2052 harboring ParC QRDR mutant gene by agar dilution method. The format is functional, Salmonella enterica subsp. enterica serovar Corvallis.
Assay [14] in a line: Antimicrobial activity against qnrS-positive Salmonella enterica serovar Braenderup isolate s2856 harboring ParC QRDR mutant gene by agar dilution method. The format is functional, Salmonella enterica subsp. enterica serovar Braenderup.
The nature of assay [15]: Antimicrobial activity against qnrS-positive Salmonella enterica serovar Stanley isolate s2018 harboring ParC QRDR mutant gene by agar dilution method. The format is functional, Salmonella enterica subsp. enterica serovar Stanley.
A short description of assay [16]: Antimicrobial activity against qnrA-positive Salmonella enterica serovar Mbandaka isolate s2093 harboring ParC QRDR mutant gene by agar dilution method. The format is functional, Salmonella enterica subsp. enterica serovar Mbandaka.
The nature of assay [17]: Antimicrobial activity against Salmonella enterica serovar Braenderup isolate s2906 harboring ParC QRDR mutant gene by agar dilution method. The format is functional, Salmonella enterica subsp. enterica serovar Braenderup.
For assay [18], the system named is Salmonella enterica subsp. enterica serovar Mbandaka. Put plainly: Drug uptake in qnrA-positive Salmonella enterica serovar Mbandaka isolate s2093 harboring ParC QRDR mutant gene in presence of CCCP. The format is functional. In short, it runs like this:
as §1

Assay [19] in a line: Antimicrobial activity against Salmonella enterica serovar Corvallis isolate s2064 harboring ParC QRDR mutant gene by agar dilution method. The format is functional, Salmonella enterica subsp. enterica serovar Corvallis.
The test system of assay [20] is Escherichia coli. The assay can be described thus: Antimicrobial activity against Escherichia coli DH5[alpha] transformed with Salmonella enterica serovar Virginia isolate s2219 plasmid encoded qnrS and Parc QRDR Thre57Ser mutant gene by agar dilution method. Format: functional. The procedure, abridged:
(§2)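 E. coli DH5α transformed by electroporation with qnr-carrying plasmid DNA from donor Salmonella isolates; transformants selected on LB agar with 0.03 μg/ml ciprofloxacin, qnr confirmed by multiplex PCR. MICs to ciprofloxacin and nalidixic acid by agar dilution.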

The subject of assay [21] is Escherichia coli. Put plainly: Antimicrobial activity against Escherichia coli DH5[alpha] transformed with Salmonella enterica serovar Typhimurium isolate s2425 plasmid encoded qnrS and Parc gene by agar dilution method. The format is functional. In short, it runs like this: as §2
Assay [22] deals with Escherichia coli. Put plainly: Antimicrobial activity against Escherichia coli DH5[alpha] transformed with Salmonella enterica serovar Typhimurium isolate s2705 plasmid encoded qnrS and Parc gene by agar dilution method. Format: functional. The procedure, abridged:
as §2

Assay [23] deals with Escherichia coli. Put plainly: Antimicrobial activity against Escherichia coli DH5[alpha] transformed with Salmonella enterica serovar Montevideo isolate s2209 plasmid encoded qnrS and Parc QRDR Thre57Ser mutant gene by agar dilution method. The format is functional. The procedure, abridged:
as §2

For assay [24], the system named is Escherichia coli. The assay can be described thus: Antimicrobial activity against Escherichia coli DH5[alpha] transformed with Salmonella enterica serovar Corvallis isolate s2017 plasmid encoded qnrS and Parc QRDR Thre57Ser mutant gene by agar dilution method. Format: functional. The procedure, abridged:
as §2

In assay [25] the test system is Escherichia coli. Put plainly: Antimicrobial activity against Escherichia coli DH5[alpha] transformed with Salmonella enterica serovar Corvallis isolate s2052 plasmid encoded qnrS and Parc QRDR Thre57Ser mutant gene by agar dilution method. The format is functional. In short, it runs like this:
as §2

For assay [26], the system named is Escherichia coli. The assay can be described thus: Antimicrobial activity against Escherichia coli DH5[alpha] transformed with Salmonella enterica serovar Montevideo isolate s2944 plasmid encoded qnrS and Parc QRDR Thre57Ser mutant gene by agar dilution method. The format is functional. The procedure, abridged:
as §2

Consider `O=C(O)c1cn(C2CC2)c2cc(N3CCNCC3)c(F)cc2c1=O` [CIPROFLOXACIN], for which the minimal inhibitory concentration (MIC) in the assay on Salmonella typhimurium [1] turned out to be 0.5 µg/mL (≈ 1.51 µM); in assay [2] it was 0.008 µg/mL (≈ 0.0241 µM); in [3] it was 0.015 µg/mL (≈ 0.0453 µM); with Salmonella typhimurium [4], 0.03 µg/mL (≈ 0.0905 µM); against Salmonella typhimurium [5], 0.06 µg/mL (≈ 0.181 µM); in assay [6], 0.015 µg/mL (≈ 0.0453 µM). Besides, the MIC in assay [7] amounted to 0.25 µg/mL (≈ 0.754 µM); with Salmonella typhimurium [9], 0.5 µg/mL (≈ 1.51 µM); in assay [10] it was 0.5 µg/mL (≈ 1.51 µM); in assay [11], 0.5 µg/mL (≈ 1.51 µM); in [12] it was 0.5 µg/mL (≈ 1.51 µM); in assay [13], 0.5 µg/mL (≈ 1.51 µM). For the same molecule, the MIC in assay [14] is 0.5 µg/mL (≈ 1.51 µM); in [15] it was 0.5 µg/mL (≈ 1.51 µM); in assay [16] it was 4 µg/mL (≈ 12.1 µM); in assay [17] it was 0.015 µg/mL (≈ 0.0453 µM); in [19], 0.015 µg/mL (≈ 0.0453 µM). For the same molecule, the Drug uptake result in assay [8] and in assay [18] was “inactive” throughout.
In the case of `C[C@H]1COc2c(N3CCN(C)CC3)c(F)cc3c(=O)c(C(=O)O)cn1c23.C[C@H]1COc2c(N3CCN(C)CC3)c(F)cc3c(=O)c(C(=O)O)cn1c23.O` [LEVOFLOXACIN], the MIC with Salmonella typhimurium [1] stood at 1 µg/mL; in assay [2] it was 0.06 µg/mL; in [3], 0.06 µg/mL; in [6] it was 0.06 µg/mL; in assay [7], 1 µg/mL; with Salmonella typhimurium [9] it was 1 µg/mL. In addition, the MIC was determined as 1 µg/mL in [10]; 1 µg/mL in assay [11]; 1 µg/mL in assay [12]; 0.5 µg/mL in [13]; 1 µg/mL in [14]; 1 µg/mL in assay [15]. Moreover, the minimal inhibitory concentration (MIC) in assay [16] is 1 µg/mL; in [19] it was 0.06 µg/mL.
Turning to `COc1c(N2C[C@@H]3CCCN[C@@H]3C2)c(F)cc2c(=O)c(C(=O)O)cn(C3CC3)c12` [MOXIFLOXACIN], the minimum inhibitory concentration (MIC) in [2] was 0.125 µg/mL (≈ 0.311 µM); in assay [3], 0.06 µg/mL (≈ 0.149 µM); in assay [6], 0.06 µg/mL (≈ 0.149 µM); in assay [13] it was 2 µg/mL (≈ 4.98 µM); in [16], 0.5 µg/mL (≈ 1.25 µM); in assay [19], 0.06 µg/mL (≈ 0.149 µM).
In the case of `CCn1cc(C(=O)O)c(=O)c2ccc(C)nc21` [NALIDIXIC ACID], the MIC stood at 16 µg/mL (≈ 68.9 µM) against Salmonella typhimurium [1]; 4 µg/mL (≈ 17.2 µM) in assay [2]; 4 µg/mL (≈ 17.2 µM) in assay [3]; 16 µg/mL (≈ 68.9 µM) in the assay on Salmonella typhimurium [4]; 4 µg/mL (≈ 17.2 µM) with Salmonella typhimurium [5]; 4 µg/mL (≈ 17.2 µM) in assay [6]. The MIC is 16 µg/mL (≈ 68.9 µM) in assay [7]; 8 µg/mL (≈ 34.4 µM) against Escherichia coli [20]; 16 µg/mL (≈ 68.9 µM) in the assay on Salmonella typhimurium [9]; 32 µg/mL (≈ 138 µM) in [10]; 16 µg/mL (≈ 68.9 µM) in assay [11]; 32 µg/mL (≈ 138 µM) in assay [12]. In addition, the MIC turned out to be 8 µg/mL (≈ 34.4 µM) against Escherichia coli [21]; 16 µg/mL (≈ 68.9 µM) in assay [13]; 16 µg/mL (≈ 68.9 µM) in assay [14]; 8 µg/mL (≈ 34.4 µM) in the assay with Escherichia coli [22]; 16 µg/mL (≈ 68.9 µM) in assay [15]; 8 µg/mL (≈ 34.4 µM) with Escherichia coli [23]. Also, the minimal inhibitory concentration (MIC) in [16] came to 16 µg/mL (≈ 68.9 µM); in assay [17], 4 µg/mL (≈ 17.2 µM); against Escherichia coli [24], 8 µg/mL (≈ 34.4 µM); against Escherichia coli [25], 8 µg/mL (≈ 34.4 µM); in assay [19] it was 4 µg/mL (≈ 17.2 µM); in the assay on Escherichia coli [26], 8 µg/mL (≈ 34.4 µM).
Turning to `CCn1cc(C(=O)O)c(=O)c2cc(F)c(N3CCNCC3)cc21` [NORFLOXACIN], the minimal inhibitory concentration (MIC) came out at 2 µg/mL (≈ 6.26 µM) in the assay with Salmonella typhimurium [1]; 0.125 µg/mL (≈ 0.391 µM) in assay [2]; 0.125 µg/mL (≈ 0.391 µM) in assay [3]; 0.125 µg/mL (≈ 0.391 µM) in [6]; 2 µg/mL (≈ 6.26 µM) in assay [7]; 2 µg/mL (≈ 6.26 µM) in the assay with Salmonella typhimurium [9]. Besides, the MIC is 2 µg/mL (≈ 6.26 µM) in assay [10]; 2 µg/mL (≈ 6.26 µM) in assay [11]; 2 µg/mL (≈ 6.26 µM) in [12]; 1 µg/mL (≈ 3.13 µM) in assay [13]; 2 µg/mL (≈ 6.26 µM) in [14]; 2 µg/mL (≈ 6.26 µM) in assay [15]. The MIC in assay [16] was 16 µg/mL (≈ 50.1 µM); in assay [19] it was 0.06 µg/mL (≈ 0.188 µM).
Consider `CC1COc2c(N3CCN(C)CC3)c(F)cc3c(=O)c(C(=O)O)cn1c23` (stereo unspecified) [OFLOXACIN], for which the minimum inhibitory concentration (MIC) in the assay on Salmonella typhimurium [1] came to 2 µg/mL (≈ 5.53 µM); in [2] it was 0.125 µg/mL (≈ 0.346 µM); in [3] it was 0.125 µg/mL (≈ 0.346 µM); in assay [6], 0.125 µg/mL (≈ 0.346 µM); in assay [7] it was 2 µg/mL (≈ 5.53 µM); against Salmonella typhimurium [9] it was 2 µg/mL (≈ 5.53 µM). Also, the MIC in [10] amounted to 2 µg/mL (≈ 5.53 µM); in assay [11], 2 µg/mL (≈ 5.53 µM); in [12], 2 µg/mL (≈ 5.53 µM); in assay [13], 1 µg/mL (≈ 2.77 µM); in assay [14] it was 2 µg/mL (≈ 5.53 µM); in assay [15], 2 µg/mL (≈ 5.53 µM). The MIC in assay [16] came out at 1 µg/mL (≈ 2.77 µM); in [19], 0.03 µg/mL (≈ 0.083 µM).
